Bioassay records deposited in PubChem BioAssay by The Scripps Research Institute Molecular Screening Center.
GPR7 antagonist – GPR7 receptor antagonists, primary screen, cell-based, fluorescence, single concentration; Neuropeptides B/W receptor type 1 (Homo sapiens), P48145; GPR7-expressing cells, fluorescence antagonist assay; inhibition, % at 4.4 µM; 290,000 compounds, 1.1% hits; AID 1861, 2009; in the data active = inhibition above about 16%, passing the limit was not always enough;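 note: cells stimulated with the agonist NPW; 0% = agonist with vehicle and 100% = vehicle without agonist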
OX1R antag-1 – antagonists of human orexin 1 receptor (OX1R); OX1R-expressing cells, FRET antagonist read-out; inhibition, % at 6.6 µM; 330,000 compounds, 1.8% hits; AID 485270, 2010; in the data active = inhibition mostly above about 38%, no sharp cut-off; inactive = mostly below about 40%;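 note: 0% = agonist challenge alone and 100% = reference antagonist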
Target sequence (O43613 whole entry, looked up): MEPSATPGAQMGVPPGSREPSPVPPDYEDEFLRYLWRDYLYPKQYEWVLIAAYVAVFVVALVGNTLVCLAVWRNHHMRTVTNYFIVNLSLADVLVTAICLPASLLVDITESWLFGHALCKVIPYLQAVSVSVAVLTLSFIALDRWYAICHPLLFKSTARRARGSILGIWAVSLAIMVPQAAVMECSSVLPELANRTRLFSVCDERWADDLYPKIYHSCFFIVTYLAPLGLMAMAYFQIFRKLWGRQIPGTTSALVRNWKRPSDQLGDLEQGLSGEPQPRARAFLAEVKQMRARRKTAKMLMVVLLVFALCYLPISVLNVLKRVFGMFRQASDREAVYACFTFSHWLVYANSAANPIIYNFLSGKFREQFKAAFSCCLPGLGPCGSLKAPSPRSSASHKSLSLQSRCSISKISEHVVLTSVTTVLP
GalR3 antagonist – GalR3 antagonists in HEK293 cells, primary screen, cell-based, fluorescence readout | Galanin receptor type 3 (Homo sapiens), O60755 | HEK293 GalR3-CNG cAMP membrane potential fluorescence; galR3 body fused to GalR1 C-terminus | inhibition, % at 3 µM | 360,000 compounds, 0.44% hits;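 active = inhibition above the screen-wide average plus 3 SD, cut at about 13% in these data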;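 note: forskolin and galanin both at EC90 stimulate the cells; cAMP rise reported by CNG channel membrane potential dye signal; 0% = forskolin plus galanin with DMSO and 100% = forskolin alone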
CHO parental Ca – ATP-evoked calcium signal inhibitors, parental CHO, primary screen, counter-screen for OX1R antagonist project, cell-based, fluorescence, Fluo-8 calcium dye | parental CHO-K1, ATP-induced calcium, Fluo-8 fluorescence | inhibition, % at 5.6 µM | 330,000 compounds, 0.63% hits | AID 463079, 2010;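 active = inhibition above that plate's mean sample inhibition plus 3 SD, cut at about 26% in these data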;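 note: 0% = ATP-challenged DMSO wells and 100% = DMSO wells without ATP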
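Material: parental CHO cells / Compound: single nominal dose of 5.6 µM per compound / Signal: Fluo-8 fluorescence / Replicates: singlicate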
OX1R antag-2 – OX1R (HCRTR1) antagonists, primary screen, fluorescence, CHO/OX1R cells, Fluo-8 calcium, orexin A. inhibition, % at 5 µM. Orexin/Hypocretin receptor type 1 (Homo sapiens), O43613. AID 434989, 2010. 330,000 compounds, 0.43% hits. Fluo-8 calcium fluorescence;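 active = inhibition above its plate's threshold, mean inhibition of all tested compounds on the plate plus 3 SD, cut at about 37% in these data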;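 note: 0% = orexin A challenge wells and 100% = SB-334867-A antagonist wells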
* marks the source's active call; other numbers are inactive results; x = not tested or not shown. Most compounds without a hit are left out; they make up all but 3.1% or so of the library.

SMILES | GPR7 antagonist | OX1R antag-1 | GalR3 antagonist | CHO parental Ca | OX1R antag-2
Cc1cc(C)c2c(N)c(C(=O)N/N=C/c3ccccc3)sc2n1 | -3 | 43* | -2 | -18 | -24
CC(=O)Nc1ccc(Nc2c3c4c(cccc4n(C)c2=O)C(=O)c2ccccc2-3)cc1 | -3 | 28 | -3 | -15 | -16
Cn1c(/C=C/c2cccc(Br)c2)nc2ccccc2c1=O | 4 | 60* | -3 | -34 | 25
CCOC(=O)C1CCN(CC(=O)Nc2c(C(=O)OC)[nH]c3ccc(Cl)cc23)CC1 | 18* | 41 | -5 | -13 | -3
COc1ccc(NC(=O)/C(Cl)=C(/Cl)S(=O)Cc2ccccc2)cn1 (stereo not given) | 40* | 6 | 10 | 7 | 7
Cc1ccc(NC(=O)C(C)OC(=O)c2n[nH]c3ccccc23)cc1 (stereo not given) | x | 29 | -5 | -7 | -30
CCCCNC(=O)C1C(c2ccc(OC)cc2)=Nc2ccccc2N1C(=O)Cc1cc(OC)cc(OC)c1 (stereo not given) | x | x | -9 | x | x
COc1ccc(-n2sc3ccc(F)cc3c2=O)cc1 | x | 7 | -4 | 65* | 42
Oc1[nH]c(=S)sc1C=C1N=c2ccccc2=N1 | -9 | 20 | -5 | 4 | 4
Cc1ccc(S(=O)(=O)N2CCC(=O)N(CCOCc3ccc(C(F)(F)F)cc3)CC2)cc1 | -6 | 45 | 9 | 49* | -20
N#CC(C#N)=NNc1ccc([N+](=O)[O-])cc1 | -12 | 72* | -4 | -1 | 2
COc1cc(C(=O)Oc2cccc(Nc3ncnc4ccccc34)c2)cc(OC)c1OC | -11 | 56* | -6 | 43* | 64*
O=C(c1c[nH]c2ccccc12)N1CCN(Cc2ccccc2)CC1 | 18* | 14 | 0 | -10 | -3
N#Cc1cccc(NC(=O)COC(=O)c2cc(S(=O)(=O)Nc3ccccc3Cl)ccc2O)c1 | x | 38* | -4 | 4 | 15
COc1cccc(C(=O)Nc2cc(C)c3c(=O)oc4ccccc4c3n2)c1 | x | 45* | 2 | -18 | -28
Cc1ccc(C)c(OCC(=O)NNC(=O)c2ccc(NC(=O)C3CC3)cc2)c1 | -8 | x | 0 | x | x
CCCCc1[nH]c(=O)c(C#N)c2c1CSC(C)(C)C2 | -16 | 18 | -2 | 56* | -3
NS(=O)(=O)c1ccc(CCNC(=O)CC(c2ccccc2)c2ccccc2)cc1 | -7 | 0 | -10 | -9 | -16
Cc1ccccc1OCCNc1cc(N2CCN(CCO)CC2)ccc1[N+](=O)[O-] | 11 | 27 | -4 | -3 | 6
O=C(Cc1c[nH]c2ccccc12)Nc1ccc(Nc2cccnc2)c(-c2cccc(Cl)c2)c1 | x | x | -9 | x | x
COC(=O)CCN(C(=O)c1cc([N+](=O)[O-])cc([N+](=O)[O-])c1)c1ccccn1 | -9 | 66* | -5 | 1 | -17
COc1ccc(S(=O)(=O)Nc2cc3c4c(c2)CCN4C(=O)CC3)cc1 | x | 21 | 0 | 5 | -12
CCCCNC(=S)Nc1ccc(C(F)(F)F)cc1 | 1 | 65 | -4 | 71* | 29
Cc1ccc(C)c(-n2sc3ccc(F)cc3c2=O)c1 | x | 20 | -5 | 45* | 38
Nn1c(C2CCC2)nc2cc(Cl)ccc2c1=O | -13 | 5 | -9 | -9 | -13
SMILES | GPR7 antagonist | OX1R antag-1 | GalR3 antagonist | CHO parental Ca | OX1R antag-2
CS(=O)(=O)c1ccc(Cl)c(NC(=O)CNC(=O)c2ccc3c(c2)OCO3)c1 | x | 7 | -6 | -12 | -9
COc1ccc(-c2csc(NC(=O)c3ccccc3NS(=O)(=O)c3ccc(C)cc3)n2)cc1 | 27* | 43* | -1 | 7 | 11
COc1ccc(NC(=O)c2cc3c(Cl)nc4ccccc4c3s2)cc1OC | -14 | 66* | 1 | -2 | 11
COC(=O)c1c(C(=O)OC)c2c(-c3ccccc3)cc3cccc1n32 | x | x | -5 | x | x
Nc1ccc(C(=O)OCC(=O)N2CCOCC2)cc1[N+](=O)[O-] | 7 | 49* | -5 | 3 | 6
CCSc1nnc(NC(=O)NC(CC)(C(F)(F)F)C(F)(F)F)s1 | 10 | 47 | -3 | 79* | 66*
Cc1ccc(N(CC(=O)NCCc2ccc(F)cc2)S(=O)(=O)c2ccc(Cl)c([N+](=O)[O-])c2)c(C)c1 | 48* | 18 | -10 | -2 | 5
COc1ccc(S(=O)(=O)Nc2ccccc2C(=O)Nc2nc(-c3ccc(F)cc3)cs2)cc1OC | 16 | 67* | -11 | 26 | 39
O=C(COc1cccc2ccccc12)Nc1cc(Cl)ccc1C(=O)O | -16 | 67* | 0 | 1 | 13
COc1cc(/C=N/NC(N)=S)ccc1OCC(=O)Nc1ccc(C)c(C)c1 | 3 | 21 | 5 | 30 | -7
COc1ccc(Cl)cc1NC(=O)CN(c1ccccc1)S(=O)(=O)N(C)C | 2 | 53* | -4 | -24 | -12
Cn1c(=O)c(N)c2c3c(c(Br)ccc31)C(=O)c1ccccc1-2 | -8 | 21 | -4 | -10 | -5
COc1ccc(Br)cc1/C=N/NC(=O)c1ccc(OC)c(OC)c1 | 1 | 43* | -5 | -2 | -16
COc1ccc(C2(c3ccc(OC)cc3)NC(=O)N(CC(=O)NC3(C#N)CCCCC3)C2=O)cc1 | x | 0 | -3 | -19 | -13
O=C(CSc1cccs1)Nc1ccc2ccccc2c1 | -5 | 41* | -6 | -19 | 6
COc1cccc(-c2csc(NC(=O)Nc3ccccc3)n2)c1 | 4 | 74* | -3 | 32* | 45*
CCCOc1ccc(NC(=O)CCC(=O)NC(C)c2ccccc2)cc1 (stereo not given) | 11 | 0 | -8 | 0 | -18
